Screens from PubChem.
Only some compounds are listed: those with a hit (about 0.58% of all), similar ones and a draw of the others.
TRPML3 agonist: human mucolipin-3 channel agonism. 0.29% of 220,000 active. HEK293 TRPML3-YFP, Fluo-8 calcium fluorescence; 100% = the carbachol control signal. activation, % at 3 µM;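 active = activation above its plate's cutoff, the mean activation of the plate's test wells plus 3 SD, cut at about 12% in these data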;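 also: 0% = DMSO only wells and 100% = carbachol wells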
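Material: HEK293 cells stably carrying human TRPML3-YFP; compound dosing: single dose, 3 µM final nominal compound, 0.3% DMSO final; incubation: 1-h 37 °C dye load, 5-s basal, 120-s post-compound reads; technique: Fluo-8 intracellular calcium fluorescence, excitation 470-495 nm, emission 515-575 nm; read-out basis: percent activation from peak-to-basal fluorescence ratio, scaled between DMSO and carbachol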
OXTR potentiator: potentiators of human oxytocin receptor. P30559. CHO-OTR cells, Fluo-8 calcium fluorescence, potentiator mode; 0% = oxytocin EC15, 100% = EC100. activation, % at 3 µM. 0.061% of 320,000 active. AID 2445;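 active = activation above that plate's cutoff, the mean activation of tested compounds plus 3 SD, cut at about 6.6% in these data, passing the limit was not always enough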;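 also: 100% uses oxytocin at 75 nM as the full agonist control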
Target sequence (P30559 whole entry, looked up): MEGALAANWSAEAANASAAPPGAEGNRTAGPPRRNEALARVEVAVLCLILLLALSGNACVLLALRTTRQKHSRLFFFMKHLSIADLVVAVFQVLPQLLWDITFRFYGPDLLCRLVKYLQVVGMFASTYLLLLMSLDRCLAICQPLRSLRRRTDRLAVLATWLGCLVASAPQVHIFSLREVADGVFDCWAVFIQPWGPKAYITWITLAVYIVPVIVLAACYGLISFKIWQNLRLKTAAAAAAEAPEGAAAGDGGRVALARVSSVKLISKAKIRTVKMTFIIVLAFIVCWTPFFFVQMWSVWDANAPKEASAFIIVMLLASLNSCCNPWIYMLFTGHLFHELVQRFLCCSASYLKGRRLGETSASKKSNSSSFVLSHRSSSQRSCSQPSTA
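Dosing: Single dose, 3.0 µM nominal final compound concentration | Material: Human OTR in CHO cells | Technique: Kinetic Fluo-8 calcium fluorescence | Benchmarks: EC15 oxytocin alone as 0%, 75 nM oxytocin as 100% | Probe or stimulus: Oxytocin at about EC15, sub-maximal agonist stimulus | Incubation: Compound 6 min at room temperature before oxytocin, 100 s read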
zfTRPN1 agonist: activates the zebrafish TRPN1 channel; HEK293 zebrafish TRPN1-YFP, Fluo-8 calcium fluorescence; 100% = response to 87 µM carbachol; 0.18% of 220,000 active; activation, % at 3 µM;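 active = activation above its plate's cutoff, the mean activation of test wells on that plate plus 3 SD, cut at about 19% in these data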;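 also: 0% = DMSO alone and 100% = 87 µM carbachol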
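Control set: carbachol 87 µM as high control, DMSO as low control; system: HEK293 stable line with zebrafish TRPN1-YFP; read-out: % activation versus carbachol response; detection: intracellular calcium fluorescence with Fluo-8; doses: single test compound dose, 3 µM nominal, 0.3% DMSO; schedule: dye 1 h 37 °C plus 30 min RT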
V1aR counter: activates human V1a receptor in oxytocin agonist counter-screen; P37288; CHO-V1R cells, Fluo-8 calcium fluorescence, agonist mode; 0% DMSO, 100% 3 nM vasopressin; activation, % at 3 µM; 0.25% of 320,000 active;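 active = activation above the mean activation of all tested compounds plus 3 SD, per screening run, cut at about 20% in these data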;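 also: signal is peak over basal fluorescence ratio across a 100 second FLIPR read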
OXTR agonist: activates the human oxytocin receptor | 0.32% of 320,000 active | activation, % at 3 µM | CHO-OTR cells, Fluo-8 calcium fluorescence; normalized: DMSO 0%, oxytocin 100% | AID 2435;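 active = activation above the mean of all tested compounds plus 3 SD, cutoff set per screening run, cut at about 20% in these data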;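 also: peak over basal fluorescence ratio from a 100 s FLIPR kinetic read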
OXTR agonist cf: human OXTR agonism, confirmation | shares compounds with OXTR agonist | CHO-OTR cells, Fluo-8 calcium fluorescence, agonist | activation, % at 3 µM | 20% of 390 active;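 active = mean activation above about 20% derived from the earlier single-dose screen, limit read from the data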;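 also: peak over minimum fluorescence ratio per well during a 100 second FLIPR read; 0% = DMSO alone and 100% = oxytocin high control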
V1R ag counter 3x: counter-screen for oxytocin receptor agonists: V1a receptor agonists | shares compounds with OXTR agonist | CHO-V1R cells, Fluo-8 calcium fluorescence, agonist | activation, % at 3 µM | 10% of 390 active | AID 434991;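 active = mean activation over triplicate exceeds the hit threshold set in the earlier primary screen, cut at about 20% in these data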;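 also: peak over basal fluorescence ratio within a 100 second read; 0% = DMSO alone and 100% = 3 nM vasopressin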
OXTR pot cf: confirmation of human oxytocin receptor potentiators | 180 tested, under 10 active | activation, % at 3 µM | shares compounds with OXTR potentiator | CHO-OTR cells, Fluo-8 calcium fluorescence, potentiation; scaled from low-dose to maximal oxytocin | AID 434985;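 active = mean percent activation over triplicates above a cutoff set from solvent-only control plates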;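 also: compounds tested in the presence of an EC15 dose of oxytocin; 0% = EC15 oxytocin with DMSO and 100% = EC100 oxytocin with DMSO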
An asterisk follows results filed as active; . = not tested or not shown.

SMILES	TRPML3 agonist	OXTR potentiator	zfTRPN1 agonist	V1aR counter	OXTR agonist	OXTR agonist cf	V1R ag counter 3x	others
Cc1[nH]n(-c2ccc(Cl)cc2)c(=O)c1C=Nc1ccc(S(=O)(=O)N2CCOCC2)cc1	1	-11	1	0	22*	1	0
CC1=C(C(=O)OC(C)C)C(c2cccs2)NC(=O)N1 (stereo not given)	1	9.9*	0	0	1	.	.	OXTR pot cf=-5
O=C(CCN1CCN(Cc2ccccc2)CC1)Nc1ccc(OCc2ccccc2)cc1	3	-12	3	15	22*	11	8
CC(CCc1ccccc1)NCc1cccc2ccccc12 (stereo not given)	.	-13	.	8	8	.	.
Cc1ccc(C2=NN(S(=O)(=O)c3ccccc3)C(c3ccco3)C2)cc1 (stereo not given)	.	1	.	1	0	.	.
CC(C)n1c(C(F)(F)F)nc2cc(C(=O)N3CCOCC3)ccc21	.	-1	.	0	0	.	.
Cc1cccc(NC(=O)c2ccc([N+](=O)[O-])o2)c1C	3	-3	-1	0	-1	.	.
Fc1ccc2cnc(-c3ccccc3)c(-c3cc(C(F)(F)F)cc(C(F)(F)F)c3)c2c1	.	7	.	0	0	.	.
CN1C(=O)c2ccc(N3CCCC3)cc2C1=O	1	-5	1	4	4	.	.
Cc1onc(-c2ccccc2)c1C(=O)NNC(=O)c1ccccc1O	.	-4	.	0	0	.	.
CC(=O)Nc1ccc(S(=O)(=O)Oc2ccc(N3C(=O)C4CCCCC4C3=O)cc2)cc1 (stereo not given)	7	-11	13	17	24*	14	14
O=C(NC1CCCCC1)C1CCN(S(=O)(=O)c2cccc3cccnc23)CC1	1	14*	1	1	1	.	.	OXTR pot cf=-4
CCC(=O)N1CCN=C1SCc1ccccc1Cl	0	6	0	-1	0	.	.
S=C1NCN(Cc2ccco2)CN1c1cccc2ccccc12	1	3	-1	0	1	.	.
Cc1ccc(C2(C)NC(=O)N(CC(=O)Nc3cc(C)on3)C2=O)cc1 (stereo not given)	1	-3	0	1	1	.	.
COc1ccc(Nc2nc(-c3ccccc3)nc3ccccc23)c(OC)c1	0	-27	1	6	30*	0	0
O=C(OCCN1C(=O)c2cccc3c(N4CCOCC4)ccc(c23)C1=O)c1ccc(Cl)cc1Cl	4	-5	7	9	14	.	.
CC1CN(S(=O)(=O)c2ccc(C(=O)Nc3ccc(S(=O)(=O)Nc4nccs4)cc3)cc2)CC(C)O1 (stereo not given)	0	2	2	0	0	.	.
Cc1[nH]c2ccccc2c1C(=O)CN1C(=O)NC(C)(c2ccc(Cl)cc2Cl)C1=O (stereo not given)	2	-14	7	20	32*	28*	18
Brc1ccc2[nH]c3c(N4CCc5ccccc5C4)ncnc3c2c1	2	-21	4	10	24*	7	8
COC(=O)c1ccc(/C(O)=C(\C#N)c2nc3ccccc3s2)cc1	4	-9	6	10	9	.	.
O=C(COC(=O)c1ccc(NS(=O)(=O)c2cccs2)cc1O)NC1CCCCC1	1	-4	1	1	0	.	.
COCCNC(=S)N/N=C/c1ccc(N2CCOCC2)cc1	1	-12	0	1	0	.	.
O=C(NCCc1ccccc1)NC1CCCCC1	0	12*	2	-1	0	.	.	OXTR pot cf=-3
OC(CNCC1CCCO1)Cn1c2ccc(Cl)cc2c2cc(Cl)ccc21 (stereo not given)	1	-16	2	3	33*	14	5
SMILES	TRPML3 agonist	OXTR potentiator	zfTRPN1 agonist	V1aR counter	OXTR agonist	OXTR agonist cf	V1R ag counter 3x	others
O=C(COc1ccccc1Cl)NNC(=O)c1ccc2c(=O)n3c(nc2c1)CCC3	.	-6	.	0	1	.	.
CCOC(=O)N1CCC(NC(=O)C2CCN(S(=O)(=O)c3cccc4cccnc34)CC2)CC1	0	-8	1	0	0	.	.
C(CCCN1CCCCC1)CCN1CCCCC1	.	-2	.	0	1	.	.
CN(c1ccccc1C(=O)Nc1ccc(S(=O)(=O)N2CCCCC2)cc1)S(C)(=O)=O	0	11*	2	0	1	.	.	OXTR pot cf=-8
Nc1cc(=O)[nH]c(SCc2ccc(Cl)cc2Cl)n1	.	-22	.	14	22*	11	10
CCOC(=O)N[C@H](Cc1c[nH]c2ccccc12)C(=O)NC1CC1	-1	10*	-1	0	1	.	.	OXTR pot cf=-2
CC(=O)c1cccc(NC(=O)COC(=O)CC2CC3CCC2C3)c1 (stereo not given)	.	-9	.	4	2	.	.
COCCCN1CC(=O)N2C(c3ccccc3)c3[nH]c4ccccc4c3C[C@H]2C1=O (stereo not given in full)	.	8.7*	.	1	0	.	.	OXTR pot cf=-5
O=C(NCc1ccc(OC(F)(F)F)cc1)c1cccc2c1C(=O)c1ccc(N3CCC(Cc4ccccc4)CC3)cc1S2(=O)=O	.	-2	.	6	23*	22*	27*
Cc1cc(C)n(-c2cc(C(C)(C)C)nc3c(-c4ccc(Cl)cc4)cnn23)n1	0	13*	1	4	0	.	.	OXTR pot cf=7.8*
COc1ccc(C(CCN2CCCCC2)c2c(OC)cc(OC)c3c(-c4ccccc4)cc(=O)oc23)cc1 (stereo not given)	.	-16	.	16	21*	9	7
Cc1cc(C=O)c(C)n1-c1ccc(N2CCCCC2)c([N+](=O)[O-])c1	2	-32	3	7	4	.	.
CC(Oc1ccc(F)cc1)C(=O)Nc1ccc(S(=O)(=O)NC2=NCCCCC2)cc1 (stereo not given)	.	-12	.	15	25*	28*	20
O=C(Nc1nnc(S(=O)(=O)N2CCCC2)s1)c1cccc([N+](=O)[O-])c1	.	-8	.	4	2	.	.
Cc1cc(=O)oc2c3c(cc(OCC(=O)NCC(=O)N[C@H](C(=O)O)C(C)C)c12)OC(C)(C)CC3	.	12*	.	-1	0	.	.	OXTR pot cf=-5
Cc1cc(C(c2ccc(O)cc2)c2cc(C)c(O)cc2C)c(C)cc1O	.	-26	.	18	41*	40*	26*
CCN(C(=S)NC(=O)CCc1ccccc1)c1ccccc1	1	12*	2	1	0	.	.	OXTR pot cf=-3
Cn1cc(C(=O)N/N=C/c2ccc(Br)c([N+](=O)[O-])c2)c2ccccc21	0	-1	1	1	-1	.	.
O=[N+]([O-])c1ccc(O)c(-c2cc(C(F)(F)F)nc(-c3ccccc3)n2)c1	.	-23	.	16	26*	15	12
COC(=O)c1sc(NC(=S)NC(=O)c2ccccc2C)nc1C	0	-26	0	10	28*	33*	39*
CNc1snc(C)c1C(=O)OCC(=O)N(C)c1ccccc1	.	-5	.	2	2	.	.
CC(C)CN(C(=O)CSc1nnc2ccccn12)C1CCS(=O)(=O)C1 (stereo not given)	.	15*	.	2	1	.	.	OXTR pot cf=-7
